These results are taken from ChEMBL document CHEMBL1933013, “Synthesis, SAR, and preliminary mechanistic evaluation of novel antiproliferative N⁶,5'-bis-ureido- and 5'-carbamoyl-N⁶-ureidoadenosine derivatives” (Bioorg Med Chem, 2012).

The target of assay [1] is Epidermal growth factor receptor (Homo sapiens) (UniProt P00533). Kind of assay: Inhibition of EGFR at 10 uM after 1 hr by competitive binding assay. The gist of the method: (§1)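 Single-dose competitive binding at 10 μM against immobilized ATP-site ligands (DiscoveRx): phage-tagged or HEK-293-expressed DNA-tagged kinase with ligand-loaded streptavidin magnetic beads in 20% SeaBlock, 0.17× PBS, 0.05% Tween 20, 6 mM DTT, 1 h room temperature with shaking. Beads washed, eluted with 0.5 μM free ligand for 30 min; bound kinase quantified by qPCR as % binding inhibition.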

In assay [2] the target is Protein kinase C epsilon type (Homo sapiens) (UniProt Q02156). Kind of assay: Inhibition of PRKCE at 10 uM after 1 hr by competitive binding assay. The gist of the method:
as §1

Assay [3] has as its target Receptor tyrosine-protein kinase erbB-2 (Homo sapiens) (UniProt P04626). Kind of assay: Inhibition of ErbB2 at 10 uM after 1 hr by competitive binding assay. The procedure, abridged: as §1
For assay [4], the target named is Serine/threonine-protein kinase Nek2 (Homo sapiens) (UniProt P51955). Description: Inhibition of NEK2 at 10 uM after 1 hr by competitive binding assay. The procedure, abridged: as §1
Chain of Serine/threonine-protein kinase Nek2 (Homo sapiens) (P51955 whole entry): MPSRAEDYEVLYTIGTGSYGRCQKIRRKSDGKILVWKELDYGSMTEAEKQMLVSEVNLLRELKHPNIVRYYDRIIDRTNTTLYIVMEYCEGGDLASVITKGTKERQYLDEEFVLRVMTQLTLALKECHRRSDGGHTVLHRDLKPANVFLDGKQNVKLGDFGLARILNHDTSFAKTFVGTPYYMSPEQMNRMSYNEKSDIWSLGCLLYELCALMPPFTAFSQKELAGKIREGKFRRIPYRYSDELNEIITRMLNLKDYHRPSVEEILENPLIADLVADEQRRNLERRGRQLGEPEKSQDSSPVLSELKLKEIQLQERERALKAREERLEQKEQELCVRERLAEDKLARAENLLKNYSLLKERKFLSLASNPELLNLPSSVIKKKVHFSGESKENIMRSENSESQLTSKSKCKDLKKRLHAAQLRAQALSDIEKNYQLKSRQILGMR
Assay [5] has as its target Serine/threonine-protein kinase DCLK1 (Homo sapiens) (UniProt O15075). Description: Inhibition of DCLK1 at 10 uM after 1 hr by competitive binding assay. The procedure, abridged:
as §1

Assay [6] concerns the target NT-3 growth factor receptor (Homo sapiens) (UniProt Q16288). Description: Inhibition of NTRK3 at 10 uM after 1 hr by competitive binding assay. The gist of the method:
as §1

The target of assay [7] is T1, Bone morphogenetic protein receptor type-1B (Homo sapiens, UniProt O00238). Kind of assay: Inhibition of BMPR1B at 10 uM after 1 hr by competitive binding assay. The procedure, abridged: as §1
T1 sequence (O00238 whole entry): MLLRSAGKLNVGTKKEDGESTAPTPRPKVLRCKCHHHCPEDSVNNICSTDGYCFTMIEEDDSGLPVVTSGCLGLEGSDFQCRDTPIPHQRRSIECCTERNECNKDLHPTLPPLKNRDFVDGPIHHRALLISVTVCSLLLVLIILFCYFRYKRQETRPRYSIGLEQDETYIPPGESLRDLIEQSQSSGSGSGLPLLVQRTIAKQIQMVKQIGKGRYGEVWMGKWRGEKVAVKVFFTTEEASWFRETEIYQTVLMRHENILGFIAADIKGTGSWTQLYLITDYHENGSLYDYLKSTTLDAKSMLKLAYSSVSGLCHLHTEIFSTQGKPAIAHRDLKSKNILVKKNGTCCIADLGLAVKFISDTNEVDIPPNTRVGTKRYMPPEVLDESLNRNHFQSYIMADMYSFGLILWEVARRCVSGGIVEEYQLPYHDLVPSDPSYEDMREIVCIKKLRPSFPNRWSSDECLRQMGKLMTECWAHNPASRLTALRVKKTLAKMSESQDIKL
Assay [8] concerns the target Mitogen-activated protein kinase 11 (Homo sapiens) (UniProt Q15759). Description: Inhibition of MAPK11 at 10 uM after 1 hr by competitive binding assay. The gist of the method:
as §1

For assay [9], the target named is Tyrosine-protein kinase Tec (Homo sapiens) (UniProt P42680). Kind of assay: Inhibition of TEC at 10 uM after 1 hr by competitive binding assay. The procedure, abridged:
as §1

In assay [10] the target is Myosin light chain kinase (Homo sapiens) (UniProt Q32MK0). Description: Inhibition of MYLK3 at 10 uM after 1 hr by competitive binding assay. The gist of the method: as §1
Chain of Myosin light chain kinase (Homo sapiens) (Q32MK0 whole entry): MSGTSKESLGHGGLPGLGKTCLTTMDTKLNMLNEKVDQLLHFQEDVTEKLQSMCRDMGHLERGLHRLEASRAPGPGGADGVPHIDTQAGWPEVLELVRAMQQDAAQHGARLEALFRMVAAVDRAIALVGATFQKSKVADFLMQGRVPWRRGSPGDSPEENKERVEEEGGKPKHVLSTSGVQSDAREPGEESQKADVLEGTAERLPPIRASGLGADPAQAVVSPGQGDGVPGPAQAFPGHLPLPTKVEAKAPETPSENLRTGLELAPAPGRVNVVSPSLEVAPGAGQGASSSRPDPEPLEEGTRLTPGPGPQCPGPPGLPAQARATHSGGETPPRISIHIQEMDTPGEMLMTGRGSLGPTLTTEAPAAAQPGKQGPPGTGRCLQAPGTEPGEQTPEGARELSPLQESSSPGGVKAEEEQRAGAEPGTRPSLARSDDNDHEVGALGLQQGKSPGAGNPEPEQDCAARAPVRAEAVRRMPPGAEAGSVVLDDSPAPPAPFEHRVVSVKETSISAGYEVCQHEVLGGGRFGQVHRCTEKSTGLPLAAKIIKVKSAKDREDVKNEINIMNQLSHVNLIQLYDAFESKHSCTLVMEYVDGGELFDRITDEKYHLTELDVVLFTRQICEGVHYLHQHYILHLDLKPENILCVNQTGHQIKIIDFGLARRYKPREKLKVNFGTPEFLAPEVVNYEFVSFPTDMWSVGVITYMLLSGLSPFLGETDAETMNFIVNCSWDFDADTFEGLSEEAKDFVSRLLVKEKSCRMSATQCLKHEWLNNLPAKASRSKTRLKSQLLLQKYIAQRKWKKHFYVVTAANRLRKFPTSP
The target in assay [11] is Tyrosine-protein kinase ABL1 (Homo sapiens) (UniProt P00519). Description: Inhibition of ABL1 at 10 uM after 1 hr by competitive binding assay. The procedure, abridged: as §1
Assay [12] addresses Tyrosine-protein kinase Blk (Homo sapiens) (UniProt P51451). Description: Inhibition of Blk at 10 uM after 1 hr by competitive binding assay. The procedure, abridged: as §1
Assay [13] deals with Myosin light chain kinase family member 4 (Homo sapiens) (UniProt Q86YV6). Kind of assay: Inhibition of MYLK4 at 10 uM after 1 hr by competitive binding assay. The gist of the method: as §1
Assay [14] has as its target Receptor-type tyrosine-protein kinase FLT3 (Homo sapiens) (UniProt P36888). Description: Inhibition of FLT-3 kinase at 10 uM after 1 hr by competitive binding assay. The gist of the method: as §1
In assay [15] the target is MAP kinase-interacting serine/threonine-protein kinase 2 (Homo sapiens) (UniProt Q9HBH9). Kind of assay: Inhibition of MKNK2 at 10 uM after 1 hr by competitive binding assay. The procedure, abridged:
as §1

The target of assay [16] is Homeodomain-interacting protein kinase 1 (Homo sapiens) (UniProt Q86Z02). Description: Inhibition of HIPK1 at 10 uM after 1 hr by competitive binding assay. The gist of the method: as §1
Chain of Homeodomain-interacting protein kinase 1 (Homo sapiens) (Q86Z02 whole entry, looked up): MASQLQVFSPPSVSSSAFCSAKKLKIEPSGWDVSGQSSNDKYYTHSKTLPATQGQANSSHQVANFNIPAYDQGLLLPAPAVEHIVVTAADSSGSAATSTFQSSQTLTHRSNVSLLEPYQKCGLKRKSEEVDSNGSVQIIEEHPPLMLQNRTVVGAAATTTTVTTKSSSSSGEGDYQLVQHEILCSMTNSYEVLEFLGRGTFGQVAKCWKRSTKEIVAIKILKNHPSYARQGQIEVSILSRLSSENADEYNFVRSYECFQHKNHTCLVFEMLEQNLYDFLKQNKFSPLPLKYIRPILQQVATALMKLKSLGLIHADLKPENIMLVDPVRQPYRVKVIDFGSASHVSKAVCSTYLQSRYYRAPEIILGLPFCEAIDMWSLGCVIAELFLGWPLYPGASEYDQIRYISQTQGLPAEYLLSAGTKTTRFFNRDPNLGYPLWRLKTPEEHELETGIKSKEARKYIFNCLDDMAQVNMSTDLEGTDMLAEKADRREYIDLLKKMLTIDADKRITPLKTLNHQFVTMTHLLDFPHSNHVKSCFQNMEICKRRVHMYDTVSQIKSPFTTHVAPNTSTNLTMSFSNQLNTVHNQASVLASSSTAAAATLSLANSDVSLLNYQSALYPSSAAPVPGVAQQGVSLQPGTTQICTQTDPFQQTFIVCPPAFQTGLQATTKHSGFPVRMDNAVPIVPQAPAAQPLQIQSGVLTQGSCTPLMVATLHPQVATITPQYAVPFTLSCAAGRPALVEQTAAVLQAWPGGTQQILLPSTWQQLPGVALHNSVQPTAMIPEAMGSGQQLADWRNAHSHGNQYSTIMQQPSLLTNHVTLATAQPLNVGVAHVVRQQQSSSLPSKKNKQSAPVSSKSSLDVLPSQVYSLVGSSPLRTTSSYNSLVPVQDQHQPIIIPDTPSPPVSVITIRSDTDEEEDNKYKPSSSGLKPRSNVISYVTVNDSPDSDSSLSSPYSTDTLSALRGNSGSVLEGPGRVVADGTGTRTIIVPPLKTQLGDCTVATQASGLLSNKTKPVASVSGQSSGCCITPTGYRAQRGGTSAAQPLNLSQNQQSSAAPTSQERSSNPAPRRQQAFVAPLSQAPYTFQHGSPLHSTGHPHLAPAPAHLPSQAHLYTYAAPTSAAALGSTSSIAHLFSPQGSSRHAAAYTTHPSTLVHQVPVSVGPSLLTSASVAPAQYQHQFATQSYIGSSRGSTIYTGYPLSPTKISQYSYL
Assay [17] has as its target T1, Bone morphogenetic protein receptor type-1B. Kind of assay: Binding affinity to BMPR1B by multi dose competitive binding assay.
Assay [18] in a line: Antiproliferative activity against human NCI60 cells. Type of assay: functional, cell-based.
Assay [19] relates to CCRF-CEM. Description: Antiproliferative activity against human CEM cells after 72 hrs. Type of assay: cell-based. The procedure, abridged:
(§2)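 Cells in growth medium grown with variable compound concentrations at 37 °C in humidified CO2-controlled atmosphere; incubation 48 h for L1210 and FM3A, 72 h for CEM, 96 h for HeLa. Cell number counted by Coulter counter; IC50 = concentration inhibiting proliferation by 50%.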

Assay [20] concerns FM3A. Description: Antiproliferative activity against mouse FM3A cells after 48 hrs. Format: functional, cell-based. The gist of the method: as §2
Assay [21] concerns HeLa. Description: Antiproliferative activity against human HeLa cells after 96 hrs. Format: functional, cell-based. The gist of the method: as §2
The test system of assay [22] is L1210. Description: Antiproliferative activity against mouse L1210 cells after 48 hrs. Format: functional, cell-based. The settings on record: L1210, 48 h. The gist of the method: as §2
Assay [23] deals with T1, Bone morphogenetic protein receptor type-1B. Description: Binding affinity to BMPR1B at >30 uM by multi dose competitive binding assay.

Molecules are shown by their SMILES. Converted amounts (≈) assume the structure as drawn. The source made the active and inactive calls. The calls are words filed in the database; no cut-off is given here.

Chain of Serine/threonine-protein kinase DCLK1 (Homo sapiens) (O15075 whole entry): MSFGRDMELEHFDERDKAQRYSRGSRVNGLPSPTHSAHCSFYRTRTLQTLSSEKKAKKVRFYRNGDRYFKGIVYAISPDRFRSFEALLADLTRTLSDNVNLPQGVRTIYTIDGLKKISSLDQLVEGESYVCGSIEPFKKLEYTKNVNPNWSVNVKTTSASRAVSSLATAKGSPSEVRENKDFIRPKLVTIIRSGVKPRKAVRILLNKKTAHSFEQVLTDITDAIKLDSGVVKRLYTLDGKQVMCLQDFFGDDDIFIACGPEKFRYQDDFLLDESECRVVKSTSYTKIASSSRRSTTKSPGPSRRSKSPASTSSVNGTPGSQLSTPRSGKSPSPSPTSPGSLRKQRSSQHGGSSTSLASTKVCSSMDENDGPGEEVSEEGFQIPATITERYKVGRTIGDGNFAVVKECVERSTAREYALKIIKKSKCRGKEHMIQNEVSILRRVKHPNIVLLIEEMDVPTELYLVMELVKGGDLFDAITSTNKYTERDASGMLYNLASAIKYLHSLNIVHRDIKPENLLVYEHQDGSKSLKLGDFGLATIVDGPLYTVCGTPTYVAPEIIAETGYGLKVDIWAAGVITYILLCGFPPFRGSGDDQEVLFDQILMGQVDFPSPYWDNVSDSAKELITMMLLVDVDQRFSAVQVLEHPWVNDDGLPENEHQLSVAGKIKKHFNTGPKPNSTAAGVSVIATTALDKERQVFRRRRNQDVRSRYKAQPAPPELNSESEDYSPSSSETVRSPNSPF
Chain of Tyrosine-protein kinase Tec (Homo sapiens) (P42680 whole entry): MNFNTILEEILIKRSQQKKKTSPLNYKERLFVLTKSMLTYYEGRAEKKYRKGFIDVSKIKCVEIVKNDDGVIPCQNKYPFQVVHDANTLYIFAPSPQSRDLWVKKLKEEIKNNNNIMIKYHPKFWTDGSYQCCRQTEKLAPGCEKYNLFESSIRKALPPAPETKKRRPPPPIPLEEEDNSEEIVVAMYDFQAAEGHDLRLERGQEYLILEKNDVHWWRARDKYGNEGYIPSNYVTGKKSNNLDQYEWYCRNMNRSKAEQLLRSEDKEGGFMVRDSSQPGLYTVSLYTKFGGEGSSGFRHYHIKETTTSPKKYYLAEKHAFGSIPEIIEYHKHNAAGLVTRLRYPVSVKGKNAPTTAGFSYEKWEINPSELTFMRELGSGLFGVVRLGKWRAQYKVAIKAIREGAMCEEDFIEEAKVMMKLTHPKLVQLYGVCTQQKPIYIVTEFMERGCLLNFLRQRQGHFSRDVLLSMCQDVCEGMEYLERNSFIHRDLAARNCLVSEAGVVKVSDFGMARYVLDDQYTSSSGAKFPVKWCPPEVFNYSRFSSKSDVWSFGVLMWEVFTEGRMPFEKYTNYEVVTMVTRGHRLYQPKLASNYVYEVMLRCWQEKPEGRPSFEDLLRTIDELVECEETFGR
Chain of Tyrosine-protein kinase Blk (Homo sapiens) (P51451 2-505 limits assumed): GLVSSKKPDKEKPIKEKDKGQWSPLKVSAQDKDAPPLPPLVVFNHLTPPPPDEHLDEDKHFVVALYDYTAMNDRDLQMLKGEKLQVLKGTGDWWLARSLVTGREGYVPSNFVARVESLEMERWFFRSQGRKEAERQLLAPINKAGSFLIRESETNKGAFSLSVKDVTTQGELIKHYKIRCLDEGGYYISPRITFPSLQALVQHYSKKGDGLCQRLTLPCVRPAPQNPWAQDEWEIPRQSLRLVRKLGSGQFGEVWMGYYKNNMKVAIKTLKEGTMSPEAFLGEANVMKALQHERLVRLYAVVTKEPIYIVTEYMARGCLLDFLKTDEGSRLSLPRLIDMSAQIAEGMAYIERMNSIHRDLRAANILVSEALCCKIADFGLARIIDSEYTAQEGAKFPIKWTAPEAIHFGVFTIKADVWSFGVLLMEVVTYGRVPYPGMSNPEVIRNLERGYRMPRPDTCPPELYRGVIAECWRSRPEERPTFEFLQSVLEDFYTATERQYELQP

As usually defined, the inhibition is the percentage by which the read-out fell short of the control. A high value points to a response far below the control. The Kd is the free concentration of one partner at which half of the binding sites on the other are occupied at equilibrium, for simple one-to-one binding. The low end stands for a tighter complex, the high end for a looser complex. For the compound `CNC(=O)NC[C@H]1O[C@@H](n2cnc3c(NC(=O)Nc4ccccc4)ncnc32)[C@H](O)[C@@H]1O`, the inhibition came out at 31% in assay [1]; 38% in assay [2]; 35% in assay [3]; 33% in [4]; 41% in [5]; 40% in [6]. The inhibition turned out to be 45% in assay [7]; 37% in assay [8]; 37% in assay [9]; 43% in [10]; 30% in [11]; 32% in assay [12]. The inhibition in assay [13] came out at 38%; in assay [14], 33%; in assay [15], 37%; in [16], 30%. The same compound had a Kd in assay [17] of 11.5 µM.

As a reminder, the IC50 is the midpoint of a concentration-inhibition curve. Regarding `CNC(=O)NC[C@H]1O[C@@H](n2cnc3c(NC(=O)Nc4ccccc4)ncnc32)[C@H](O[Si](C)(C)C(C)(C)C)[C@@H]1O[Si](C)(C)C(C)(C)C`, the IC50 in assay [18] is less than 10 µM; in [19] it was 8.3 µg/mL (≈ 12.4 µM); in [20], 5.9 µg/mL (≈ 8.79 µM); in assay [21] it was 3.2 µg/mL (≈ 4.77 µM); in assay [22] it was 3.8 µg/mL (≈ 5.66 µM). Also, the result in assay [23] was inactive.
